Results published in paper PMC5830699 (ACS Omega, 2018).
≈ marks a conversion by molar mass, not a printed value. Where “and” joins values, the source holds several entries; their conditions need not be identical. Identical values can stand only once. Entries after “also recorded” stand apart in the source; their conditions may differ. Like-named read-outs stand apart in the source and are kept apart here.

Columns and labels:
Hydrogenivirga spp. MraY = type: biochemical; settings: for IC50: read-out: MraY inhibition IC50
C. difficile ATCC 43596 = experiment: microbe, parasite or virus in culture; type: cell-based, Clostridium difficile; settings: for MIC: Clostridioides difficile, ATCC43596, read-out: C. difficile ATCC 43596 MIC
E. coli WecA = biological target: T1, E. coli WecA (Escherichia coli, UniProt P0AC78); experiment: biochemical; type: biochemical
T1 sequence (P0AC78 1-367): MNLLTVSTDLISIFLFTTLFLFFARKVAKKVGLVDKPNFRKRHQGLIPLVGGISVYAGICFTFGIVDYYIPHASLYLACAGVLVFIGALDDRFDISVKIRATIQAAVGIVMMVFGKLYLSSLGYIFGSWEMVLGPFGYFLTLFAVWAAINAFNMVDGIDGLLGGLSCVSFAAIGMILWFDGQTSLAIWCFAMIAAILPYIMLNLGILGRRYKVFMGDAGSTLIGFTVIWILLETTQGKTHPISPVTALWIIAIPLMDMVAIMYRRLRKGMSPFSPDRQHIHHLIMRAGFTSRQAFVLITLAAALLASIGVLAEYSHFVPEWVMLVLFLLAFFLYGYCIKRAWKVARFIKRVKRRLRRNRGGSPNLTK

M. smegmatis WecA = biological target: T2, M. smegmatis WecA (Mycolicibacterium smegmatis, UniProt A0R211); experiment: WecA inhibition assay; type: biochemical
T2 sequence (A0R211 1-406): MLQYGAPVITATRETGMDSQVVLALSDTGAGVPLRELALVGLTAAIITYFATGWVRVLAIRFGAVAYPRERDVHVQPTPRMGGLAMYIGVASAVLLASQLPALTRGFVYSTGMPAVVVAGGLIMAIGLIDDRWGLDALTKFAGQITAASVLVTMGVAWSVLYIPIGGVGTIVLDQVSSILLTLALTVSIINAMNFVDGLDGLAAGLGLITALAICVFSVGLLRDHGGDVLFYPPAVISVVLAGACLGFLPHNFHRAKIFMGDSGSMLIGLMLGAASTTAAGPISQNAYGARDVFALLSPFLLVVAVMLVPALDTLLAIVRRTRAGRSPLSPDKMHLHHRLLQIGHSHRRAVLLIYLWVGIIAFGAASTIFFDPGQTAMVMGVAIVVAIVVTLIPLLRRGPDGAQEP

Vero cells = experiment: Vero cell cytotoxicity; type: cell-based, African green monkey
Method in brief: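 Vero cells (ATCC CCL-81) grown in flasks, then seeded into 96-well plates in Eagle's minimum essential medium with 10% FBS and penicillin–streptomycin. Test compound stock was 1 mg per 100 μL in PEG 300–water (1/1). Serial dilutions spanning 0.78–200 μg/mL were added, with known-toxicity control compounds on every plate. After incubation, cytotoxicity was read by MTT.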

sheep blood = experiment: Hemolysis assay; type: cell-based; settings: for IC50: read-out: hemolysis IC50, sheep blood
[1] = test system: C. difficile (ATCC 43596) spores; experiment: C. difficile spore viability / outgrowth assay; type: cell-based, Clostridium difficile; settings: 24 h treatment, taurocholate agar
Water solubility = type: physicochemical
[2] = test system: Clostridium perfringens (ATCC 13124); experiment: microbe, parasite or virus in culture; type: cell-based; settings: ATCC13124, read-out: MIC Clostridium perfringens
[3] = test system: Bacillus subtilis (ATCC 6051); experiment: microbe, parasite or virus in culture; type: cell-based; settings: ATCC6051, read-out: MIC Bacillus subtilis
Lactobacillus spp. = type: cell-based
Staphylococcus aureus = type: cell-based
[4] = test system: Staphylococcus pneumoniae; type: cell-based
[5] = test system: all Gram-negative bacteria tested; type: cell-based
[6] = test system: C. difficile spore outgrowth; settings: high concentrations; cited from earlier work
vegetative C. difficile = settings: cited from earlier work
M. jannaschii AglH = biological target: T3, M. jannaschii AglH (Methanocaldococcus jannaschii, UniProt Q58513); experiment: AglH counterselection assay; type: biochemical; settings: read-out: AglH inhibition IC50, M. jannaschii AglH
T3 sequence (Q58513 1-301): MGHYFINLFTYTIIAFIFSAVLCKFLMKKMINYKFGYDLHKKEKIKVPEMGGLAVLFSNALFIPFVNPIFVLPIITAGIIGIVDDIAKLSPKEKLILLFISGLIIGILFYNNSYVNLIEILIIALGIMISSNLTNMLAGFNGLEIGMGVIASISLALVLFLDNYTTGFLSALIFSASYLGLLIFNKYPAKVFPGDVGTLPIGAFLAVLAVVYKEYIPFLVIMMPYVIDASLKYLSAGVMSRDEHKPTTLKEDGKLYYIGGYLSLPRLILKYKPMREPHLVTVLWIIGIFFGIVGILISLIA

CN(CCCN)[C@H](C(=O)O)[C@@H](O[C@@H]1O[C@H](CN)[C@@H](O)[C@H]1O)[C@H]1O[C@@H](n2ccc(=O)[nH]c2=O)C(O)C1O (stereo partly drawn) [compound 5, FR-900493-5′R,6′S-Diastereomer]
IC50 (Hydrogenivirga spp. MraY): > 100 µM | MIC (C. difficile ATCC 43596): > 25 µg/mL

CN(CCCN)[C@@H](C(=O)O)[C@@H](O[C@@H]1O[C@H](CN)[C@@H](O)[C@H]1O)[C@H]1O[C@@H](n2ccc(=O)[nH]c2=O)C(O)C1O (stereo partly drawn) [compound 6, FR-900493-5′R, 6′R-Diastereomer]
IC50 (Hydrogenivirga spp. MraY): > 100 µM | MIC (C. difficile ATCC 43596): > 25 µg/mL

CN(CCCN)[C@H](C(N)=O)[C@H](O[C@@H]1O[C@H](CN)[C@@H](O)[C@H]1O)[C@H]1O[C@@H](n2ccc(=O)[nH]c2=O)C(O)C1O (some centres unmarked) [compound 7, FR-900493-Amide]
WecA inhibitory activity (in words) (E. coli WecA): equal to that of 1 | MraY inhibitory activity (in words) (Hydrogenivirga spp. MraY): equal to that of 1 | IC50 (Hydrogenivirga spp. MraY): 25 ± 9.67 µM | MIC (C. difficile ATCC 43596): > 25 µg/mL

NCCCN[C@H](C(N)=O)[C@H](O[C@@H]1O[C@H](CN)[C@@H](O)[C@H]1O)[C@H]1O[C@@H](n2ccc(=O)[nH]c2=O)C(O)C1O (some centres unmarked) [compound 8, De N-Methyl FR-900493]
IC50 (E. coli WecA): > 100 µM | WecA inhibitory activity (in words) (E. coli WecA): completely lost | MraY inhibitory activity (in words) (Hydrogenivirga spp. MraY): completely lost | IC50 (Hydrogenivirga spp. MraY): > 100 µM | MIC (C. difficile ATCC 43596): > 25 µg/mL

NC[C@H]1O[C@@H](O[C@@H]([C@H](NCCCC(=O)NCc2ccc(N3CCC(Oc4ccc(OC(F)(F)F)cc4)CC3)cc2)C(N)=O)[C@H]2O[C@@H](n3ccc(=O)[nH]c3=O)C(O)C2O)[C@H](O)[C@@H]1O (some centres unmarked) [compound 11]
C. difficile ATCC 43596 MIC (C. difficile ATCC 43596): 3.25 ± 4.40 µg/mL | anti-C. difficile activity in library screen (C. difficile ATCC 43596): displayed anti-C. difficile activity | MIC (C. difficile ATCC 43596): 3.25 µg/mL (≈ 3.69 µM) | IC50 (M. smegmatis WecA): 0.25 µM | IC50 (Vero cells; Chlorocebus sabaeus, Vero, read-out: Vero cells IC50, cytotoxicity, MTT): 65 ± 4.65 µM | cytotoxicity against Vero cells of 11 relative to 10 (Vero cells; less cytotoxic than 10): approximately 8 times | induction of hemolysis (in words) (sheep blood; at 100 μM concentration): does not induce hemolysis | IC50 (sheep blood; listed as UT-17460 (11)): 206 ± 4.33 µM | outgrowth of C. difficile spores (in words) ([1]; 2× MIC): prevented the outgrowth; also recorded: inhibited the outgrowth | water solubility of 11 relative to 10 (Water solubility; greater than 10): 200 times | solubility (Water solubility; water): 22 mg/mL (≈ 24900 µM) | MIC [2]: 3.1 µg/mL (≈ 3.52 µM) | MIC [3]: 1.6 µg/mL (≈ 1.81 µM) | growth inhibition of Lactobacillus spp. (Lactobacillus spp.): > 25.0 µg/mL | growth inhibition of Staphylococcus aureus (Staphylococcus aureus): > 25.0 µg/mL | growth inhibition of Staphylococcus pneumoniae [4]: > 25.0 µg/mL | growth inhibition of all Gram-negative bacteria tested [5]: > 25.0 µg/mL

CN(CCCC(=O)NCc1ccc(N2CCC(Oc3ccc(OC(F)(F)F)cc3)CC2)cc1)[C@H](C(N)=O)[C@H](O[C@@H]1O[C@H](CN)[C@@H](O)[C@H]1O)[C@H]1O[C@@H](n2ccc(=O)[nH]c2=O)C(O)C1O (some centres unmarked) [compound 12]
MraY inhibitory activity relative to FR-900493 (1) (Hydrogenivirga spp. MraY): > 3 fold | anti-C. difficile activity in library screen (C. difficile ATCC 43596): displayed anti-C. difficile activity | MIC (C. difficile ATCC 43596): 50 ± 5.81 µg/mL (≈ 55.8 µM)

CCc1c(Cl)c(O)c(Cl)c(O)c1C(=O)O[C@H]1[C@H](O)[C@H](OC)[C@H](OC/C2=C\C=C\C[C@H](O)/C(C)=C/[C@H](CC)[C@@H](O[C@@H]3OC(C)(C)[C@@H](OC(=O)C(C)C)[C@H](O)[C@@H]3O)/C(C)=C/C(C)=C/C[C@@H]([C@@H](C)O)OC2=O)O[C@@H]1C [fidaxomicin]
concentration inhibiting C. difficile spore outgrowth [6]: 4.0 to 14 µg/mL | MIC90 (vegetative C. difficile): 0.5 µg/mL (≈ 0.473 µM)

CC(=O)NC[C@H]1CN(c2ccc(N3CCOCC3)c(F)c2)C(=O)O1 [linezolid]
outgrowth of C. difficile spores (in words) ([1]; 5× MIC): did not inhibit the spore outgrowth

Cc1ncc([N+](=O)[O-])n1CCO [metronidazole]
outgrowth of C. difficile spores (in words) ([1]; 5× MIC): did not inhibit the spore outgrowth

CN[C@H](CC(C)C)C(=O)N[C@H]1C(=O)N[C@@H](CC(N)=O)C(=O)N[C@H]2C(=O)N[C@H]3C(=O)N[C@H](C(=O)N[C@H](C(=O)O)c4cc(O)cc(O)c4-c4cc3ccc4O)[C@H](O)c3ccc(c(Cl)c3)Oc3cc2cc(c3O[C@@H]2O[C@H](CO)[C@@H](O)[C@H](O)[C@H]2O[C@H]2C[C@](C)(N)[C@H](O)[C@H](C)O2)Oc2ccc(cc2Cl)[C@H]1O [vancomycin, reference compound]
IC50 (E. coli WecA): > 50 µM | IC50 (Hydrogenivirga spp. MraY): > 50 µM | MIC (C. difficile ATCC 43596): 2.5 µg/mL (≈ 1.73 µM) | outgrowth of C. difficile spores (in words) ([1]; 5× MIC): did not inhibit the spore outgrowth

tunicamycin [reference compound]
C. difficile ATCC 43596 MIC (C. difficile ATCC 43596): >25.0 µg/mL and >50.0 µg/mL | IC50 (M. jannaschii AglH): 13.3 ± 8.1 µM | IC50 (sheep blood): 15 ± 7.83 µM
